Results as given in ChEMBL document CHEMBL3627614, “Structure-based design, synthesis, X-ray studies, and biological evaluation of novel HIV-1 protease inhibitors containing isophthalamide-derived P2-ligands” (Bioorg Med Chem Lett, 2015).

Columns and labels:
[1] = tested on: Human immunodeficiency virus 1; test: Antiviral activity against HIV-1 LAI infected in MT-2 cells measured after 7 days by MTT assay; assay type: functional, organism-based; conditions: Human immunodeficiency virus 1, LAI, MT2, 168 h
Protease = Protease (Human immunodeficiency virus 1, UniProt Q9YQ12); test: Inhibition of HIV-1 protease by fluorometric assay
Method in brief: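 Run by a previously published protease assay protocol, with inhibitory potency reported as the inhibition constant Ki.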

Chain of Protease (Q9YQ12 whole entry): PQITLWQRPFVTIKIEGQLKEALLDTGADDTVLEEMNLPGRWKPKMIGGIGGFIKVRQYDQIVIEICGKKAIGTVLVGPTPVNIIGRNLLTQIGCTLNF

Row | SMILES | IC50 [1] [µM] | Ki (Protease) [µM]
1 | COC[C@H]1C[C@H](O)CN1C(=O)c1cccc(C(=O)N[C@@H](Cc2ccccc2)[C@H](O)CN(CC(C)C)S(=O)(=O)c2ccc(OC)cc2)c1 | 0.389 | 0.00027
2 | Cc1coc(CN(C)C(=O)c2cccc(C(=O)N[C@@H](Cc3ccccc3)[C@H](O)CN(CC(C)C)S(=O)(=O)c3ccc(CO)cc3)c2)n1 | – | 0.00063
3 | COc1ccc(S(=O)(=O)N(CC(C)C)C[C@@H](O)[C@H](Cc2ccccc2)NC(=O)c2cccc(C(=O)N3CCOCC3)c2)cc1 | 0.025 | 0.00042
4 | COc1ccc(S(=O)(=O)N(CC(C)C)C[C@@H](O)[C@H](Cc2ccccc2)NC(=O)c2cc(C)cc(C(=O)N(C)Cc3nc(C)oc3C)c2)cc1 | 0.031 | 0.00021
5 | CCCNC(=O)c1cccc(C(=O)N[C@@H](Cc2ccccc2)[C@H](O)CN(CC(C)C)S(=O)(=O)c2ccc(OC)cc2)c1 | – | 0.0251
6 | CCCN(C)C(=O)c1cc(NC)cc(C(=O)N[C@@H](Cc2ccccc2)[C@H](O)CN(CC(C)C)S(=O)(=O)c2ccc(OC)cc2)c1 | – | 0.158
7 | COCc1coc(CN(C)C(=O)c2cccc(C(=O)N[C@@H](Cc3ccccc3)[C@H](O)CN(CC(C)C)S(=O)(=O)c3ccc(OC)cc3)c2)n1 | 0.025 | 0.00031
8 | CCCN(C)C(=O)c1cc(OC)cc(C(=O)N[C@@H](Cc2ccccc2)[C@H](O)CN(CC(C)C)S(=O)(=O)c2ccc(OC)cc2)c1 | – | 0.0204
9 | CCCN(CCC)C(=O)c1cccc(C(=O)N[C@@H](Cc2ccccc2)[C@H](O)CN(CC(C)C)S(=O)(=O)c2ccc(OC)cc2)c1 | > 1 | 0.0124
10 | COC[C@@H]1C[C@@H](O)CN1C(=O)c1cccc(C(=O)N[C@@H](Cc2ccccc2)[C@H](O)CN(CC(C)C)S(=O)(=O)c2ccc(OC)cc2)c1 | 0.178 | 0.00285
11 | COc1ccc(S(=O)(=O)N(CC(C)C)C[C@@H](O)[C@H](Cc2ccccc2)NC(=O)c2cccc(C(=O)N3CCN(C)CC3)c2)cc1 | 0.045 | 0.00054
12 | CCCN(C)C(=O)c1cccc(C(=O)N[C@@H](Cc2ccccc2)[C@H](O)CN(CC(C)C)S(=O)(=O)c2ccc(OC)cc2)c1 | – | 0.0051
13 | COC[C@H]1C[C@@H](O)CN1C(=O)c1cccc(C(=O)N[C@@H](Cc2ccccc2)[C@H](O)CN(CC(C)C)S(=O)(=O)c2ccc(OC)cc2)c1 | 0.19 | 0.00027
14 | COC[C@@H]1C[C@H](O)CN1C(=O)c1cccc(C(=O)N[C@@H](Cc2ccccc2)[C@H](O)CN(CC(C)C)S(=O)(=O)c2ccc(OC)cc2)c1 | > 1 | 0.0015
15 | COc1ccc(S(=O)(=O)N(CC(C)C)C[C@@H](O)[C@H](Cc2ccccc2)NC(=O)c2cccc(C(=O)N(C)Cc3nc(C)oc3C)c2)cc1 | 0.014 | 0.00017
